molecular target: T1, Calpain-2 catalytic subunit (Homo sapiens, UniProt P17655); assay: Compound was evaluated for the inhibition of Cysteine protease Calpain 2
T1 sequence (P17655 whole entry): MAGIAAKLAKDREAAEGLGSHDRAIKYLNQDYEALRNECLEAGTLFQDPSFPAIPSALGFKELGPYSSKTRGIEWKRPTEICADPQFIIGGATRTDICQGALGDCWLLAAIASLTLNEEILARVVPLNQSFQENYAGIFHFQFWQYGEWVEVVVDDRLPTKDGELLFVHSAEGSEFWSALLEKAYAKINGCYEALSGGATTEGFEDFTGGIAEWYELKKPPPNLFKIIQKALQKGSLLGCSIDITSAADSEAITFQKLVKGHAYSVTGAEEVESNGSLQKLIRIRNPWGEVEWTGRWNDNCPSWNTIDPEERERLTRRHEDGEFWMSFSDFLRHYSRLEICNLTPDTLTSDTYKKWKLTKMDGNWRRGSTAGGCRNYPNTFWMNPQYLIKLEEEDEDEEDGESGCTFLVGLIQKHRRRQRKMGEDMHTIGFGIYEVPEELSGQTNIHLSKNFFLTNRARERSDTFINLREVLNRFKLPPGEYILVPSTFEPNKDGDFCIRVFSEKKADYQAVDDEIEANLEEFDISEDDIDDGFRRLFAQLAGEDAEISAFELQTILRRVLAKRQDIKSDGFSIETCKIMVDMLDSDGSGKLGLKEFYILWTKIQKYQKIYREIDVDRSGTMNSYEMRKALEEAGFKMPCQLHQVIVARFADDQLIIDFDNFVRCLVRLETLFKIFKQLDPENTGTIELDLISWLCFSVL
Method in brief: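 Calpain assay in 25 mM Tris, pH 8.0, with 10 mM CaCl₂ and 5% DMSO. Suc-Leu-AMC hydrolysis was read as initial velocity (t = 30-60 s) after a 30 s delay, at room temperature. Five or more inhibitor concentrations (not above 2 × K_obs) were used at two fixed substrate levels. Ki came from Dixon plots (1/v vs I) averaged over triplicates.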

Point of comparison: `CNC(=O)C(=O)C(Cc1ccccc1)NC(=O)C(CC(C)C)NC(=O)OCc1ccccc1` (centres undefined) [[1-(1-Benzyl-2-methylcarbamoyl-2-oxo-ethylcarbamoyl)-3-methyl-butyl]-carbamic acid benzyl ester], Ki 150 nM. Against it:
- CCNC(=O)C(=O)C(CC)NC(=O)C(CC(C)C)NC(=O)c1ccc2ccccc2n1 (centres undefined) [Quinoline-2-carboxylic acid [1-(1-ethylaminooxalyl-propylcarbamoyl)-3-methyl-butyl]-amide] — 2-fold higher, 300 nM
- CC(C)CC(NC(=O)OCc1ccccc1)C(=O)NC(Cc1ccccc1)C(=O)C(=O)NCCNC(=O)CCCC[C@@H]1SC[C@@H]2NC(=O)N[C@@H]21 (stereo partly drawn) [[1-(1-Benzyl-2-oxo-2-{2-[5-((3aR,6S,6aS)-2-oxo-hexahydro-thieno[3,4-d]imidazol-6-yl)-pentanoylamino]-ethylcarbamoyl}-ethylcarbamoyl)-3-methyl-butyl]-carbamic acid benzyl ester] — within 1.5-fold, 160 nM
- CC(C)CC(NC(=O)OCc1ccccc1)C(=O)NC(Cc1ccccc1)C(=O)C(=O)NCC(O)c1cccc(Oc2ccc(Cl)c(Cl)c2)c1 (centres undefined) [[1-(1-Benzyl-2-{2-[3-(3,4-dichloro-phenoxy)-phenyl]-2-hydroxy-ethylcarbamoyl}-2-oxo-ethylcarbamoyl)-3-methyl-butyl]-carbamic acid benzyl ester] — within 1.5-fold, 120 nM
- CC(C)CC(NC(=O)OCc1ccccc1)C(=O)NC(Cc1ccccc1)C(=O)C(=O)NCC(O)c1cccc(Oc2cccc(C(F)(F)F)c2)c1 (centres undefined) [[1-(1-Benzyl-2-{2-hydroxy-2-[3-(3-trifluoromethyl-phenoxy)-phenyl]-ethylcarbamoyl}-2-oxo-ethylcarbamoyl)-3-methyl-butyl]-carbamic acid benzyl ester] — 3-fold higher, 450 nM
- CCC(NC(=O)C(CC(C)C)NC(=O)OCc1ccccc1)C(=O)C(=O)NCc1ccccc1 (centres undefined) [[1-(1-Benzylaminooxalyl-propylcarbamoyl)-3-methyl-butyl]-carbamic acid benzyl ester] — 2.3-fold higher, 350 nM
- CCC(NC(=O)C(CC(C)C)NC(=O)OCc1ccccc1)C(=O)C(=O)NCC(O)c1cccc(Oc2cccc(C(F)(F)F)c2)c1 (centres undefined) [[1-(1-{2-Hydroxy-2-[3-(3-trifluoromethyl-phenoxy)-phenyl]-ethylaminooxalyl}-propylcarbamoyl)-3-methyl-butyl]-carbamic acid benzyl ester] — 1.9-fold higher, 280 nM
- CCC(NC(=O)C(CC(C)C)NC(=O)OCc1ccccc1)C(=O)C(=O)NCC(O)c1cccc(Oc2ccc(Cl)c(Cl)c2)c1 (centres undefined) [[1-(1-{2-[3-(3,4-Dichloro-phenoxy)-phenyl]-2-hydroxy-ethylaminooxalyl}-propylcarbamoyl)-3-methyl-butyl]-carbamic acid benzyl ester] — within 1.5-fold, 120 nM
- CCC(NC(=O)C(CC(C)C)NC(=O)OCc1ccccc1)C(=O)C(=O)NC (centres undefined) [[3-Methyl-1-(1-methylaminooxalyl-propylcarbamoyl)-butyl]-carbamic acid benzyl ester] — 1.8-fold lower, 83 nM
- CCC(NC(=O)C(CC(C)C)NC(=O)OCc1ccccc1)C(=O)C(=O)NCCNC(=O)CCCC[C@@H]1SC[C@@H]2NC(=O)N[C@@H]21 (stereo partly drawn) [[3-Methyl-1-(1-{2-[5-((3aR,6S,6aS)-2-oxo-hexahydro-thieno[3,4-d]imidazol-6-yl)-pentanoylamino]-ethylaminooxalyl}-propylcarbamoyl)-butyl]-carbamic acid benzyl ester] — 1.9-fold higher, 280 nM
- CCOC(CNC(=O)C(=O)C(CC)NC(=O)C(CC(C)C)NC(=O)OCc1ccccc1)OCC (centres undefined) [{1-[1-(2,2-Diethoxy-ethylaminooxalyl)-propylcarbamoyl]-3-methyl-butyl}-carbamic acid benzyl ester] — within 1.5-fold, 160 nM
- CCC(NC(=O)C(CC(C)C)NC(=O)OCc1ccccc1)C(=O)C(=O)NCC(OC)OC (centres undefined) [{1-[1-(2,2-Dimethoxy-ethylaminooxalyl)-propylcarbamoyl]-3-methyl-butyl}-carbamic acid benzyl ester] — 1.5-fold lower, 100 nM
- CCC(NC(=O)C(CC(C)C)NC(=O)OCc1ccccc1)C(=O)C(=O)NCC(O)c1cccc2ccccc12 (centres undefined) [{1-[1-(2-Hydroxy-2-naphthalen-1-yl-ethylaminooxalyl)-propylcarbamoyl]-3-methyl-butyl}-carbamic acid benzyl ester] — within 1.5-fold, 170 nM
- CCC(NC(=O)C(CC(C)C)NC(=O)OCc1ccccc1)C(=O)C(=O)NCC(O)c1ccc2ccccc2c1 (centres undefined) [{1-[1-(2-Hydroxy-2-naphthalen-2-yl-ethylaminooxalyl)-propylcarbamoyl]-3-methyl-butyl}-carbamic acid benzyl ester] — within 1.5-fold, 110 nM
- CCC(NC(=O)C(CC(C)C)NC(=O)OCc1ccccc1)C(=O)C(=O)NCC(O)c1c(F)c(F)c(F)c(F)c1F (centres undefined) [{1-[1-(2-Hydroxy-2-pentafluorophenyl-ethylaminooxalyl)-propylcarbamoyl]-3-methyl-butyl}-carbamic acid benzyl ester] — within 1.5-fold, 200 nM
- CCCC(NC(=O)C(CC(C)C)NC(=O)OCc1ccccc1)C(=O)C(=O)NCC(O)c1ccccc1 (centres undefined) [{1-[1-(2-Hydroxy-2-phenyl-ethylaminooxalyl)-butylcarbamoyl]-3-methyl-butyl}-carbamic acid benzyl ester] — 73-fold higher, 11000 nM
- CCC(NC(=O)C(CC(C)C)NC(=O)OCc1ccccc1)C(=O)C(=O)NCC(O)c1ccccc1 (centres undefined) [{1-[1-(2-Hydroxy-2-phenyl-ethylaminooxalyl)-propylcarbamoyl]-3-methyl-butyl}-carbamic acid benzyl ester] — 10-fold lower, 15 nM
- CCC(NC(=O)C(CC(C)C)NC(=O)OCc1ccccc1)C(=O)C(=O)NCCO (centres undefined) [{1-[1-(2-Hydroxy-ethylaminooxalyl)-propylcarbamoyl]-3-methyl-butyl}-carbamic acid benzyl ester] — 1.9-fold lower, 78 nM
- CCC(NC(=O)C(CC(C)C)NC(=O)OCc1ccccc1)C(=O)C(=O)NCc1cc(OC)cc(OC)c1 (centres undefined) [{1-[1-(3,5-Dimethoxy-benzylaminooxalyl)-propylcarbamoyl]-3-methyl-butyl}-carbamic acid benzyl ester] — 6.8-fold lower, 22 nM
- CCC(NC(=O)C(CC(C)C)NC(=O)OCc1ccccc1)C(=O)C(=O)NCCCn1ccnc1 (centres undefined) [{1-[1-(3-Imidazol-1-yl-propylaminooxalyl)-propylcarbamoyl]-3-methyl-butyl}-carbamic acid benzyl ester] — 2.2-fold lower, 68 nM
- CCC(NC(=O)C(CC(C)C)NC(=O)OCc1ccccc1)C(=O)C(=O)NCC1(C)CC(O)CC(C)(C)C1 (centres undefined) [{1-[1-(5-Hydroxy-1,3,3-trimethyl-cyclohexylmethyl)-aminooxalyl]-propylcarbamoyl}-3-methyl-butyl)-carbamic acid benzyl ester] — 2.2-fold lower, 69 nM
- CCC(NC(=O)C(CC(C)C)NC(=O)OCc1ccccc1)C(=O)C(=O)NCCCCCO (centres undefined) [{1-[1-(5-Hydroxy-pentylaminooxalyl)-propylcarbamoyl]-3-methyl-butyl}-carbamic acid benzyl ester] — 2.9-fold lower, 51 nM
- CCC(NC(=O)C(CC(C)C)NC(=O)OCc1ccccc1)C(=O)C(=O)NCc1ccco1 (centres undefined) [{1-[1-(Furan-2-ylmethyl)-aminooxalyl]-propylcarbamoyl}-3-methyl-butyl)-carbamic acid benzyl ester] — 4.5-fold lower, 33 nM
- CCC(NC(=O)C(CC(C)C)NC(=O)OCc1ccccc1)C(=O)C(=O)NCc1nccc2ccccc12 (centres undefined) [{1-[1-(Isoquinolin-1-ylmethyl)-aminooxalyl]-propylcarbamoyl}-3-methyl-butyl)-carbamic acid benzyl ester] — the same, 150 nM

— BindingDB's records for doi:10.1021/jm950541c (Georgia Institute of Technology, 1996)
